# Test results taken from ChEMBL document CHEMBL4312027, “Synthesis, characterization, and biological activity of a triphenylphosphonium-containing imidazolium salt against select bladder cancer cell lines” (Eur J Med Chem, 2020).
# Activity calls are given as the source filed them. The rule behind the calls is not given here.
# Columns and labels:
# MOLT-4 = assay: Growth inhibition of human MOLT4 cells assessed as growth percent at 10 uM incubated for 48 hrs by sulforhodamine B assay relative to control; assay type: functional; details: MOLT-4, 48 h, read-out: Activity
# Mus musculus = assay: Antitumor activity against anesthetized BBN-induced bladder tumor mouse model assessed as increase in cleaved caspase 3 level in necrotic region at 1500 uM administered via intravesical instillation treated for 1 hr administered as 2 doses at 24 hrs interval and measured at 24 hrs after final treatment by hematoxylin and eosin staining based immunohistochemical analysis; assay type: functional, organism-based
# CAKI-1 = assay: Growth inhibition of human Caki1 cells assessed as growth percent at 10 uM incubated for 48 hrs by sulforhodamine B assay relative to control; assay type: functional; details: CAKI-1, 48 h, read-out: Activity
# NCI-H460 = assay: Growth inhibition of human NCI-H460 cells assessed as growth percent at 10 uM incubated for 48 hrs by sulforhodamine B assay relative to control; assay type: functional; details: NCI-H460, 48 h, read-out: Activity
# NCI-H522 = assay: Growth inhibition of human NCI-H522 cells assessed as growth percent at 10 uM incubated for 48 hrs by sulforhodamine B assay relative to control; assay type: functional; details: NCI-H522, 48 h, read-out: Activity
# RT-4 [1] = assay: Growth inhibition of human RT4 cells at 500 uM measured after 1 hr by Celltiter-Glo luminescent cell viability assay relative to control; assay type: functional; details: RT-4, 1 h, read-out: GI
# How it was run: (§1)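 Cells seeded 10000/well, 24 h, then exposed in ATCC-recommended medium to 62.5–2000 μM (two-fold steps) or vehicle for the set time (5–60 min), then normal medium. After 24 h, plates equilibrated 30 min at room temperature, CellTiter-Glo added, 2 min at room temperature, luminescence read. Survival relative to vehicle control; quadruplicate.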
# U-251 = assay: Growth inhibition of human U251 cells assessed as growth percent at 10 uM incubated for 48 hrs by sulforhodamine B assay relative to control; assay type: functional; details: U-251, 48 h, read-out: Activity
# IGROV-1 = assay: Growth inhibition of human IGROV1 cells assessed as growth percent at 10 uM incubated for 48 hrs by sulforhodamine B assay relative to control; assay type: functional; details: IGROV-1, 48 h, read-out: Activity
# RT-112 = assay: Anticlonogenic activity against human RT112 cells assessed as no colony formation at 250 to 500 uM incubated for 1 hr measured after culturing in normal medium for 10 days by crystal violet staining assay; assay type: functional, cell-based
# How it was run: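 Cells seeded at 500/well, treated 24 h later with 250 or 500 μM drug or vehicle for 1 h. Cells were then grown in normal media for 10 days, stained with 0.5% crystal violet in 20% MeOH/water at 4 °C for 5 min, washed, dried and imaged. Run in triplicate.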
# [2] = Toxicity in anesthetized female mouse model assessed as fibrosis at 750 to 1500 uM administered via intravesical instillation after bladder evacuation treated for 1 hr followed by repetition of the treatment after 24 hrs and measured at 24 hrs after final treatment; details: in vivo, other
# How it was run: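 Female mice anesthetized, 1–3% isoflurane. Bladder evacuated, then 100 μL of 750 or 1500 μM in 10% DMSO/PBS (or vehicle) instilled by 24G angiocatheter. Catheter left in place for a 1 h dwell. Repeated after 24 h; mice sacrificed 24 h after final dose. Bladder histology read for urothelial height and layers.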
# SF-268 = assay: Growth inhibition of human SF268 cells assessed as growth percent at 10 uM incubated for 48 hrs by sulforhodamine B assay relative to control; assay type: functional; details: SF-268, 48 h, read-out: Activity
# OVCAR-8 = assay: Growth inhibition of human OVCAR8 cells assessed as growth percent at 10 uM incubated for 48 hrs by sulforhodamine B assay relative to control; assay type: functional; details: OVCAR-8, 48 h, read-out: Activity
# TK-10 = assay: Growth inhibition of human TK10 cells assessed as growth percent at 10 uM incubated for 48 hrs by sulforhodamine B assay relative to control; assay type: functional; details: TK-10, 48 h, read-out: Activity
# SF-539 = assay: Growth inhibition of human SF539 cells assessed as growth percent at 10 uM incubated for 48 hrs by sulforhodamine B assay relative to control; assay type: functional; details: SF-539, 48 h, read-out: Activity
# RT-4 [3] = assay: Growth inhibition of human RT4 cells at 1000 uM measured after 5 mins by Celltiter-Glo luminescent cell viability assay; assay type: functional, cell-based; how it was run: as §1
# HCT-116 = assay: Growth inhibition of human HCT116 cells assessed as growth percent at 10 uM incubated for 48 hrs by sulforhodamine B assay relative to control; assay type: functional; details: HCT-116, 48 h, read-out: Activity
# A498 = assay: Growth inhibition of human A498 cells assessed as growth percent at 10 uM incubated for 48 hrs by sulforhodamine B assay relative to control; assay type: functional; details: A498, 48 h, read-out: Activity
# MDA-MB-231 = assay: Growth inhibition of human MDA-MB-231 cells assessed as growth percent at 10 uM incubated for 48 hrs by sulforhodamine B assay relative to control; assay type: functional; details: MDA-MB-231, 48 h, read-out: Activity
# SR = assay: Growth inhibition of human SR cells assessed as growth percent at 10 uM incubated for 48 hrs by sulforhodamine B assay relative to control; assay type: functional; details: read-out: Activity
# RPMI-8226 = assay: Growth inhibition of human RPMI8226 cells assessed as growth percent at 10 uM incubated for 48 hrs by sulforhodamine B assay relative to control; assay type: functional; details: RPMI-8226, 48 h, read-out: Activity
smiles,measurement,setting,value
[Br-].[Br-].c1ccc([P+](CCCc2n(Cc3ccc4ccccc4c3)c3ccccc3[n+]2Cc2ccc3ccccc3c2)(c2ccccc2)c2ccccc2)cc1,growth at 10 µM,MOLT-4,57.6%
same,Activity,Mus musculus,Active
same,growth at 10 µM,CAKI-1,79.9%
same,growth at 10 µM,NCI-H460,34.8%
same,growth at 10 µM,NCI-H522,60.2%
same,inhibition of growth at 500 µM,RT-4 [1],100%
same,growth at 10 µM,U-251,46.5%
same,growth at 10 µM,IGROV-1,20.8%
same,inhibition,RT-112,Active
same,Activity,[2],Non-Toxic
same,growth at 10 µM,SF-268,79%
same,growth at 10 µM,OVCAR-8,70.2%
same,growth at 10 µM,TK-10,89.2%
same,growth at 10 µM,SF-539,36.8%
same,growth inhibition (GI),RT-4 [3],Active
same,growth at 10 µM,HCT-116,24.2%
same,growth at 10 µM,A498,67.2%
same,growth at 10 µM,MDA-MB-231,51%
same,growth at 10 µM,SR,30.8%
same,growth at 10 µM,RPMI-8226,6.9%
